Data set [1] addresses T1, ATP-dependent translocase ABCB1 (Homo sapiens, UniProt P08183). Description: Modulation of ABCB1 (unknown origin) expressed in mouse L5178Y-MDR cells assessed as multidrug resistance reversing activity by measuring fluorescence activity ratio at 20 uM by rhodamine-123 accumulation based flow cytometry (reference value: 1.1 No unit). The class given is cell-based. Background: Flow cytometry measures light scatter and fluorescence of single cells or particles in a stream.

The target in data set [2] is T1, ATP-dependent translocase ABCB1. In words: Modulation of ABCB1 (unknown origin) expressed in mouse L5178Y-MDR cells assessed as multidrug resistance reversing activity by measuring fluorescence activity ratio at 0.2 uM by rhodamine-123 accumulation based flow cytometry (reference value: 1.1 No unit). The data set is classed as cell-based.
Data set [3] is described as follows: Antiproliferative activity against mouse L5178Y cells transfected with ABCB1 by MTT assay. The data set is classed as ADME, cell-based. As to conditions: read-out: ID50 (the source's name). The essentials: (§1)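 MTT assay on parental L5178 mouse T-lymphoma cells and a subline transfected with pHa MDR1/A retrovirus (human ABCB1) and selected with colchicine. Cells were exposed to increasing concentrations from 0.26 to 133 μM. Other handling followed earlier reports.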
(In general: Formazan colour is commonly taken as a measure of viable cells.)

Data set [4] has as its target T1, ATP-dependent translocase ABCB1. In words: Modulation of ABCB1 (unknown origin) expressed in mouse L5178Y-MDR cells assessed as multidrug resistance reversing activity by measuring fluorescence activity ratio at 2 uM by rhodamine-123 accumulation based flow cytometry (reference value: 1.1 No unit). The data set is classed as cell-based.
A short description of data set [5]: Antiproliferative activity against mouse L5178Y cells by MTT assay. The data set is classed as cell-based. Particulars: read-out: ID50 (the source's name). The essentials: as §1

Some results are limits rather than exact numbers.

T1 sequence (P08183 whole entry): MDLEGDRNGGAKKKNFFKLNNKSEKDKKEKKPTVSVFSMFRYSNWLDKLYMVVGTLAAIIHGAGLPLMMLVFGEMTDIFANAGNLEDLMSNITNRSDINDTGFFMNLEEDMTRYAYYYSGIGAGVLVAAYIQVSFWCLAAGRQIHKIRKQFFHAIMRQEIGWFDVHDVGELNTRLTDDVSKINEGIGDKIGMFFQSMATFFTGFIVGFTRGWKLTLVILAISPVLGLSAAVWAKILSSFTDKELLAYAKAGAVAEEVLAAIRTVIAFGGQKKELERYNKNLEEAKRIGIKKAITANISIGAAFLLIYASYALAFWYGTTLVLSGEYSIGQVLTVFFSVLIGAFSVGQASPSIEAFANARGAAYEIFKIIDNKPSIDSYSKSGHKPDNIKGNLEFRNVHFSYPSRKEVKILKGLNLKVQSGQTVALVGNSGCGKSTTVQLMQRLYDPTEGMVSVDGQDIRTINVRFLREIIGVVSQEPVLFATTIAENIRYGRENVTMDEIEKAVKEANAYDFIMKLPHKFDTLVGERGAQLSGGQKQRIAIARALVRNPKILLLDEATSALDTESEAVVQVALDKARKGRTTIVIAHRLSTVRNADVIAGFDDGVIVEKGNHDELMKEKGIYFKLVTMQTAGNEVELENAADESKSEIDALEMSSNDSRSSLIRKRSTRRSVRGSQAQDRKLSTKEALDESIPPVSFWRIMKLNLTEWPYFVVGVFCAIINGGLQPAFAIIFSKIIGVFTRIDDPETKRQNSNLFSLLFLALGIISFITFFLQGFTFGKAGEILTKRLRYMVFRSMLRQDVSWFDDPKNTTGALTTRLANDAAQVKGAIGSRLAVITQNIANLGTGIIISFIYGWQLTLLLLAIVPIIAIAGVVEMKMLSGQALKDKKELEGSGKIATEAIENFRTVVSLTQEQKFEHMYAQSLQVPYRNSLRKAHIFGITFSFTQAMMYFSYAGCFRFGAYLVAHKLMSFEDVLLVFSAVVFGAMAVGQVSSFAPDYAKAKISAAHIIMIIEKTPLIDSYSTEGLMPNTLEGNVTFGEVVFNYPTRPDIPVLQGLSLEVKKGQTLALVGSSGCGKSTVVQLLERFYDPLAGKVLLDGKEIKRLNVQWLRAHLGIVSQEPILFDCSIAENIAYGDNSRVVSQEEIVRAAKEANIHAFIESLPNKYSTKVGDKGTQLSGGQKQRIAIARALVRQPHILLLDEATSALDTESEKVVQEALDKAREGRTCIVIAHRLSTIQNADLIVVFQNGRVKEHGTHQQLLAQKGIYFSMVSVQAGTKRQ

On to `CC(C)=CC(=O)C[C@@H](C)[C@H]1CC[C@@]2(C)[C@@H]3C(=O)[C@@H]4C(C)(C)[C@@]45C(=O)CC[C@H]5[C@]3(C)CC[C@]12C`, for which the results for the Ratio in data set [1], in data set [2] and in data set [4] were 105.5, 5.9 and 76.7, respectively. Moreover, the GI50 in data set [3] and in data set [5] was > 100 µM throughout.

On to `C=C(C)/C=C/C[C@@H](C)[C@H]1CC[C@@]2(C)[C@@H]3C(=O)[C@@H]4C(C)(C)[C@@]45C(=O)CC[C@H]5[C@]3(C)CC[C@]12C`, for which the Ratio in data set [1] was 117.7; in data set [2], 3.1; in data set [4] it was 62.2. Besides, the values for the GI50 in data set [3] and in data set [5] were 37.6 µM and 20.7 µM, respectively.

Take `CC(=O)C[C@@H](C)[C@H]1CC[C@@]2(C)[C@@H]3C(=O)[C@@H]4C(C)(C)[C@@]45C(=O)CC[C@H]5[C@]3(C)CC[C@]12C`: the Ratio in data set [1] worked out at 87.5; in data set [2], 1.4; in data set [4], 14.2. Also, the values for the GI50 in data set [3] and in data set [5] were 68.3 µM and 72.2 µM, respectively.

For the origin of these results see ChEMBL document CHEMBL4387787, “Cucurbalsaminones A-C, Rearranged Triterpenoids with a 5/6/3/6/5-Fused Pentacyclic Carbon Skeleton from Momordica balsamina, as Multidrug Resistance Reversers” (J Nat Prod, 2019).
